Experimental data taken from ChEMBL document CHEMBL4334471, “Discovery of 1,8-disubstituted-[1,2,3]triazolo[4,5-c]quinoline derivatives as a new class of Hippo signaling pathway inhibitors” (Bioorg Med Chem Lett, 2019).

What was measured:
[1] = test system: Tyrosine-protein kinase ABL1 (Homo sapiens), P00519 [H396P]; test: Inhibition of human ABL1 H396P mutant (27 to end residues) assessed as residual activity at 10 uM using EAIYAAPFAKKK as substrate incubated for 40 mins in presence of [gamma-33ATP] by scintillation counting based radiometry assay relative to control
[2] = target: Aurora kinase B (Homo sapiens) (UniProt Q96GD4); test: Inhibition of recombinant full length human Aurora B assessed as residual activity at 10 uM using AKRRRLSSLRA as substrate incubated for 40 mins in presence of [gamma-33ATP] by scintillation counting based radiometry assay relative to control
[3] = test system: Casein kinase I isoform gamma-3 (Homo sapiens), Q9Y6M4 [UNDEFINED MUTATION]; test: Inhibition of recombinant human CK1gamma3 K91E/R174G/E302D mutant (1 to 330 residues) assessed as residual activity at 10 uM using KRRRALS(p)VASLPGL as substrate incubated for 40 mins in presence of [gamma-33ATP] by scintillation counting based radiometry assay relative to control
[4] = target: Serine/threonine-protein kinase 35 (Homo sapiens) (UniProt Q8TDR2); test: Inhibition of recombinant full length human CLIK1 assessed as residual activity at 10 uM using RSRSRSRSRSRS as substrate incubated 40 mins in presence of [gamma-33ATP] by scintillation counting based radiometry assay relative to control
Sequence of Serine/threonine-protein kinase 35 (Homo sapiens) (Q8TDR2 whole entry): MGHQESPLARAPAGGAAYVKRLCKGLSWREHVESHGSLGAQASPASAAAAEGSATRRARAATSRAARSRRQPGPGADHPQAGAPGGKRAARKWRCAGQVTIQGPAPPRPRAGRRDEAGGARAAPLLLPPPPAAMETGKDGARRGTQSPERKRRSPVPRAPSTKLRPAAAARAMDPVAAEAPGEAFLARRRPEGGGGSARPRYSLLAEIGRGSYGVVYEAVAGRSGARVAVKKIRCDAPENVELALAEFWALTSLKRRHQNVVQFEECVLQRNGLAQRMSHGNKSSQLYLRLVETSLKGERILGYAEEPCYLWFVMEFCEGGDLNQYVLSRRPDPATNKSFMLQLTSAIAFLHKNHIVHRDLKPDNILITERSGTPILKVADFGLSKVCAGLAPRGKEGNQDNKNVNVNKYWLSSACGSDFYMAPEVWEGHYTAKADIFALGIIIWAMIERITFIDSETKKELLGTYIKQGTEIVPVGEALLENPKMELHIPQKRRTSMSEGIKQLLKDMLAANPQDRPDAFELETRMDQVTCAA

[5] = target: Dual specificity protein kinase CLK3 (Homo sapiens) (UniProt P49761); test: Inhibition of recombinant full length human CLK3 assessed as residual activity at 10 uM using ERMRPRKRQGSVRRRV as substrate incubated 40 mins in presence of [gamma-33ATP] by scintillation counting based radiometry assay relative to control
[6] = test system: Mast/stem cell growth factor receptor Kit (Homo sapiens), P10721 [V560G]; test: Inhibition of recombinant human C-Kit V560G mutant (544 to end residues) assessed as residual activity at 10 uM poly(Glu, Tyr) 4:1 as substrate incubated 40 mins in presence of [gamma-33ATP] by scintillation counting based radiometry assay relative to control
[7] = target: Proto-oncogene tyrosine-protein kinase Src (Homo sapiens) (UniProt P12931); test: Inhibition of recombinant human C-Src assessed as residual activity at 10 uM Cdc2 peptide as substrate incubated 40 mins in presence of [gamma-33ATP] by scintillation counting based radiometry assay relative to control
[8] = target: Vascular endothelial growth factor receptor 1 (Homo sapiens) (UniProt P17948); test: Inhibition of recombinant human FLT1 (783 to end residues) assessed as residual activity at 10 uM using KKKSPGEYVNIEF as substrate at 40 mins in presence of [gamma-33ATP] by scintillation counting based radiometry assay relative to control
Sequence of Vascular endothelial growth factor receptor 1 (Homo sapiens) (P17948 whole entry, the tested form may be a part): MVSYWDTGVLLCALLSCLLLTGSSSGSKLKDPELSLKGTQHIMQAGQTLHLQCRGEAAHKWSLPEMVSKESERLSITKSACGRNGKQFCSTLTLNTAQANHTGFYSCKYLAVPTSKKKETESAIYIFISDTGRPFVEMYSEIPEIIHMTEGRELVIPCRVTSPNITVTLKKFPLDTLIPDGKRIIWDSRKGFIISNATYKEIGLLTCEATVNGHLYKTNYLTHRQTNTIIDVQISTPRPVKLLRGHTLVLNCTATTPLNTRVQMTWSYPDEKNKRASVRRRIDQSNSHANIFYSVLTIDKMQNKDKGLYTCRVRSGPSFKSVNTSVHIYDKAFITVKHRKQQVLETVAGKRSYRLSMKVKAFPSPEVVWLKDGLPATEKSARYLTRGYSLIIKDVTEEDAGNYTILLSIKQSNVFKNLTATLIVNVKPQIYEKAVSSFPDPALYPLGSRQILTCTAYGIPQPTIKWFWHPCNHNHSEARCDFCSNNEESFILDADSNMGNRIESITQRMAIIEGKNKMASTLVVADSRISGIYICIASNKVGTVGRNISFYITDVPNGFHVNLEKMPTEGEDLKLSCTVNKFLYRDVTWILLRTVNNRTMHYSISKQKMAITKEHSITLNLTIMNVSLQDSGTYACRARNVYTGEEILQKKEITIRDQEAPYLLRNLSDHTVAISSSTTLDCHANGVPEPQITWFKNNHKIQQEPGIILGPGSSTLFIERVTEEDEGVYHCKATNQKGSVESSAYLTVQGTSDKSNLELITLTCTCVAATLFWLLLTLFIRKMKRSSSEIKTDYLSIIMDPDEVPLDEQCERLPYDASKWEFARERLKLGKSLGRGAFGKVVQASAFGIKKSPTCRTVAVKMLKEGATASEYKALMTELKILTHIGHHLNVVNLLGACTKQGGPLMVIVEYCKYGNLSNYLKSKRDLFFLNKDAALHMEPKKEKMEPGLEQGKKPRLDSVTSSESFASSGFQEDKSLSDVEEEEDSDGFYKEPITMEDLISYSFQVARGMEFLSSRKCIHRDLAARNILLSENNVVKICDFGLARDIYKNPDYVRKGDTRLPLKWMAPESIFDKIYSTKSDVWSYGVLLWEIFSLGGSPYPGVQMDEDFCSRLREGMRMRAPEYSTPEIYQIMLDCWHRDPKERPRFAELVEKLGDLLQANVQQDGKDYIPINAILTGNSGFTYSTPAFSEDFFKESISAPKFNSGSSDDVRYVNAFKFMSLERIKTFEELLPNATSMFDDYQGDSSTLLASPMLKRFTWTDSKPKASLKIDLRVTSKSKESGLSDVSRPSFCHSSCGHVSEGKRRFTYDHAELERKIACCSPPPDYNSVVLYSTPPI

[9] = target: Tyrosine-protein kinase HCK (Homo sapiens) (UniProt P08631); test: Inhibition of human HCK (230 to 497 residues) assessed as residual activity at 10 uM using Cdc2 peptide as substrate after 40 mins by [gamma-33ATP] radiometric assay relative to control
[10] = target: MAPK/MAK/MRK overlapping kinase (Homo sapiens) (UniProt Q9UQ07); test: Inhibition of recombinant human MOK (1 to 343 residues) assessed as residual activity at 10 uM using RSRSRSRSRSRSR as substrate incubated for 40 mins in presence of [gamma-33ATP by scintillation counting based radiometry assay relative to control
Sequence of MAPK/MAK/MRK overlapping kinase (Homo sapiens) (Q9UQ07 whole entry, the tested form may be a part): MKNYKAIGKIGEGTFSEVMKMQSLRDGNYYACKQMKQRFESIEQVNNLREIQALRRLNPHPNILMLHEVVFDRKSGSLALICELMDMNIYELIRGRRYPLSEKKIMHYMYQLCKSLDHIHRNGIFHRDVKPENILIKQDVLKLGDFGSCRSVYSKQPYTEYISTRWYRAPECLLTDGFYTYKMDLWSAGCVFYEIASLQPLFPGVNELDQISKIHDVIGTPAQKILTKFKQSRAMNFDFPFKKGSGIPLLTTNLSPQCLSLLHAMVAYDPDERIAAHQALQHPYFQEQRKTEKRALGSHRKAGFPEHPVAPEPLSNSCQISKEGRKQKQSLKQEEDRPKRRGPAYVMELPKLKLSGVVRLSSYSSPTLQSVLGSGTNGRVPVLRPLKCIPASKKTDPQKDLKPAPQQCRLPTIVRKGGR

[11] = target: Myosin-IIIb (Homo sapiens) (UniProt Q8WXR4); test: Inhibition of recombinant human MYO3B (1 to 306 residues) assessed as residual activity at 10 uM using RLGRDKYKTLRQI as substrate measured after 40 mins in presence of [gamma33P]ATP by scintillation counting based radiometry assay relative to control
[12] = target: Serine/threonine-protein kinase Nek9 (Homo sapiens) (UniProt Q8TD19); test: Inhibition of recombinant human NEK9 (1 to 324 residues) assessed as residual activity at 10 uM using myelin basic protein as substrate measured after 40 mins in presence of [gamma33P]ATP by scintillation counting based radiometry assay relative to control
[13] = test system: Ribosomal protein S6 kinase beta-1 (Homo sapiens), P23443 [T412E]; test: Inhibition of recombinant human p70S6K T412E mutant (1 to 421 residues) assessed as residual activity at 10 uM using KKRNRTLTV as substrate measured after 40 mins in presence of [gamma33P]ATP by scintillation counting based radiometry assay relative to control
Sequence of Ribosomal protein S6 kinase beta-1 (Homo sapiens), P23443 [T412E] (P23443 whole entry T412E, looked up, the tested form may be a part): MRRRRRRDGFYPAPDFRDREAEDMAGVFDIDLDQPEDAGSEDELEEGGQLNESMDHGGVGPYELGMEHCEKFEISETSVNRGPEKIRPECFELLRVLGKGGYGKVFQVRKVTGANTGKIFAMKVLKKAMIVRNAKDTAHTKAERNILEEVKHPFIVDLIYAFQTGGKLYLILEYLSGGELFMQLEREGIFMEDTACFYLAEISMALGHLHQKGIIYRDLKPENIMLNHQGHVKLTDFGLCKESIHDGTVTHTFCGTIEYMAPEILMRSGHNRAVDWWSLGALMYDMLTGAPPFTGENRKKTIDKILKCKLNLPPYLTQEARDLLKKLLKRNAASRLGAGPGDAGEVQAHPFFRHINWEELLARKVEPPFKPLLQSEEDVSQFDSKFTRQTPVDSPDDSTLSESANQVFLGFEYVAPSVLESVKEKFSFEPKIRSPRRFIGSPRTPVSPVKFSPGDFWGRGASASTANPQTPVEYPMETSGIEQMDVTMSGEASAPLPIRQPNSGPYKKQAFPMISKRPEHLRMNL

[14] = test system: Platelet-derived growth factor receptor alpha (Homo sapiens), P16234 [V561D]; test: Inhibition of human PDGFRalpha V561D mutant (550 to end residues) assessed as residual activity at 10 uM using poly(Glu, Tyr) 4:1 as substrate measured after 40 mins in presence of [gamma33P]ATP by scintillation counting based radiometry assay relative to control
[15] = target: Receptor-interacting serine/threonine-protein kinase 2 (Homo sapiens) (UniProt O43353); test: Inhibition of recombinant human RIPK2 (1 to 299 residues) assessed as residual activity at 10 uM using myelin basic protein as substrate incubated for 120 mins in presence of [gamma33P]ATP by scintillation counting based radiometry assay relative to control
[16] = target: Serine/threonine-protein kinase SIK3 (Homo sapiens) (UniProt Q9Y2K2); test: Inhibition of recombinant human SIK3 (1 to 307 residues) assessed as residual activity at 10 uM using KKKVSRSGLYRSPSMPENLNRPR as substrate incubated for 40 mins in presence of [gamma33P]ATP by scintillation counting based radiometry assay relative to control
Sequence of Serine/threonine-protein kinase SIK3 (Homo sapiens) (Q9Y2K2 whole entry, looked up, the tested form may be a part): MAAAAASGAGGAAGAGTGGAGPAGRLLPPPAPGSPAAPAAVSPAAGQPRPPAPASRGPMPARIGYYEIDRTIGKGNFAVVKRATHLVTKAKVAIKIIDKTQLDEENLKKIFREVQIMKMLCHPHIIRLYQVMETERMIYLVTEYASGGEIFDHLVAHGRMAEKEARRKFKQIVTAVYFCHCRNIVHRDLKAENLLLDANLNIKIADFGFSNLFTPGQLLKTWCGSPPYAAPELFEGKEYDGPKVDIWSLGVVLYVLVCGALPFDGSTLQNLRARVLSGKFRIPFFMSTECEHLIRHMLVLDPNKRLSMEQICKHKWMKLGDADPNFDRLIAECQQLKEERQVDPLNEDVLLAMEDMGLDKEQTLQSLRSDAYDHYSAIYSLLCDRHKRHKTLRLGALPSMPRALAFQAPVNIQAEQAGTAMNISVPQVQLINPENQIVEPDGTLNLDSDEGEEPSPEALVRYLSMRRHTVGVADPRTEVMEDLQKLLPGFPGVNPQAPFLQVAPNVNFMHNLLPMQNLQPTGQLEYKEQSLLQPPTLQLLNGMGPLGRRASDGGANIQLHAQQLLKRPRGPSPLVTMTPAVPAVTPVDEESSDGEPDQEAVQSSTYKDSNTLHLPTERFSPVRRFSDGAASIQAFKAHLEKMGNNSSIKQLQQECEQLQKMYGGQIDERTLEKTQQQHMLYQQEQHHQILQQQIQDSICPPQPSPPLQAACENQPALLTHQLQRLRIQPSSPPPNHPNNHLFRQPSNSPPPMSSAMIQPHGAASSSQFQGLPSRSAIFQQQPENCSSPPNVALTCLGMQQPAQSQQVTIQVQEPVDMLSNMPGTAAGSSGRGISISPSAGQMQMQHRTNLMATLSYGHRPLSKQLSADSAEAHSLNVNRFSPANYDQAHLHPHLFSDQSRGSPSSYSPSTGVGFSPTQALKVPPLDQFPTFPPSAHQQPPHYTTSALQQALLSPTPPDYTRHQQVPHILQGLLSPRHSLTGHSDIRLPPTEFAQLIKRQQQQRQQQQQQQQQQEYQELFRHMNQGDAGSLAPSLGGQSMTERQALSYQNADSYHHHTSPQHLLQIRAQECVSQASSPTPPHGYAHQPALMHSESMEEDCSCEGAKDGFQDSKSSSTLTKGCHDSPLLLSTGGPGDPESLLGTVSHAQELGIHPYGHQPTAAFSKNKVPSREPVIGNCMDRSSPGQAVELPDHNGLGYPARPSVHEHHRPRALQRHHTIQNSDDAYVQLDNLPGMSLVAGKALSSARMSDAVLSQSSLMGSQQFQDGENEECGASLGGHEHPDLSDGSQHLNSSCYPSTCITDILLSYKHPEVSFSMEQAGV

[17] = target: Serine/threonine-protein kinase ULK2 (Homo sapiens) (UniProt Q8IYT8); test: Inhibition of recombinant human ULK2 (1 to 306 residues) assessed as residual activity at 10 uM using casein as substrate incubated for 40 mins in presence of [gamma33P]ATP by scintillation counting based radiometry assay relative to control
[18] = target: Wee1-like protein kinase (Homo sapiens) (UniProt P30291); test: Inhibition of recombinant human WEE1 (214 to end residues) assessed as residual activity at 10 uM using LSNLYHQGKFLQTFCGSPLYRRR as substrate incubated for 40 mins in presence of [gamma33P]ATP by scintillation counting based radiometry assay relative to control
Sequence of Wee1-like protein kinase (Homo sapiens) (P30291 whole entry, looked up): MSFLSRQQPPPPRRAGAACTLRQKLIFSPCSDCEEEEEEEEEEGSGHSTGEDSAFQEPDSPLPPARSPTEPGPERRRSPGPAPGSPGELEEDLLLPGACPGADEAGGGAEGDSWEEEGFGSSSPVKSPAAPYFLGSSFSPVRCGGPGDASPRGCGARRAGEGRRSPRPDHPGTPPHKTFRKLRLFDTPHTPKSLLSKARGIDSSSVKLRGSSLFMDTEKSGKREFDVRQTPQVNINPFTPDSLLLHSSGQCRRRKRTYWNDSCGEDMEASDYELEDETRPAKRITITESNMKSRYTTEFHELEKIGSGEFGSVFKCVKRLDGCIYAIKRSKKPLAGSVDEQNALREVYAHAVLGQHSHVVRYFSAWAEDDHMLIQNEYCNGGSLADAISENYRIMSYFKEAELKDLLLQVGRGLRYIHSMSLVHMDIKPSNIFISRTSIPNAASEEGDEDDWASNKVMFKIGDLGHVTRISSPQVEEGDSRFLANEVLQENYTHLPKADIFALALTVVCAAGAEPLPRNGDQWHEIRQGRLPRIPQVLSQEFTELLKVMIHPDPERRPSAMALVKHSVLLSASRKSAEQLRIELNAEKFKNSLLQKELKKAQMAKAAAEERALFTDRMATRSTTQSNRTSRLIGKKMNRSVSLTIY

[19] = target: Phosphatidylinositol 5-phosphate 4-kinase type-2 alpha (Homo sapiens) (UniProt P48426); test: Inhibition of recombinant full-length human PIP4K2alpha assessed as residual activity at 10 uM using phosphatidylinositol 5-phosphate as substrate by HTRF assay relative to control
[20] = target: Serine/threonine-protein kinase LATS1 (Homo sapiens, UniProt O95835); test: Binding affinity to recombinant human LATS1 (Q678 to V1130 residues) expressed in bacterial expression system assessed as dissociation constant by Kinomescan method
How it was run: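 KINOMEscan competition binding assay. Kinase bound at each concentration of test compound was quantified by qPCR and plotted against log10 compound concentration to derive Kd.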

## C[C@@H](c1ccccc1)n1nnc2cnc3ccc(-c4cnc5[nH]ccc5c4)cc3c21
[1]
  Activity: -1%
[2]
  Activity: 34%
[3]
  Activity: 45%
[4]
  Activity: 75%
[5]
  Activity: 66%
[6]
  Activity: 3%
[7]
  Activity: 27%
[8]
  Activity: 49%
[9]
  Activity: 9%
[10]
  Activity: 99%
[11]
  Activity: 73%
[12]
  Activity: 97%
[13]
  Activity: 54%
[14]
  Activity: 2%
[15]
  Activity: 23%
[16]
  Activity: 20%
[17]
  Activity: 98%
[18]
  Activity: 101%
[19]
  Activity: 95%
[20]
  Kd: > 10 µM
